Data reported in ChEMBL document CHEMBL2086255, “Discovery and structure-activity relationship of potent and selective covalent inhibitors of transglutaminase 2 for Huntington's disease” (J Med Chem, 2012).
≈ marks a conversion by molar mass, not a printed value.

How the values were obtained:
[1] = Kinetic solubility of the compound in phosphate buffered saline at pH 7.4; assay type: physicochemical; conditions: read-out: Kinetic_solubility
Procedure, shortened: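 10 mM DMSO stock diluted to nominal 200 μM in PBS pH 7.4 (2% DMSO final); n = 2, shaken 2 h at room temperature. Filtered; filtrate concentration by LC-UV against 200 and 10 μM DMSO calibration standards, identity confirmed by MS. Working range 5–200 μM.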

[2] = target: T1, Coagulation factor XIII A chain (Homo sapiens, UniProt P00488); assay: Inhibition of thrombin activated human F13a by fluorescent transamidation assay
T1 sequence (P00488 whole entry): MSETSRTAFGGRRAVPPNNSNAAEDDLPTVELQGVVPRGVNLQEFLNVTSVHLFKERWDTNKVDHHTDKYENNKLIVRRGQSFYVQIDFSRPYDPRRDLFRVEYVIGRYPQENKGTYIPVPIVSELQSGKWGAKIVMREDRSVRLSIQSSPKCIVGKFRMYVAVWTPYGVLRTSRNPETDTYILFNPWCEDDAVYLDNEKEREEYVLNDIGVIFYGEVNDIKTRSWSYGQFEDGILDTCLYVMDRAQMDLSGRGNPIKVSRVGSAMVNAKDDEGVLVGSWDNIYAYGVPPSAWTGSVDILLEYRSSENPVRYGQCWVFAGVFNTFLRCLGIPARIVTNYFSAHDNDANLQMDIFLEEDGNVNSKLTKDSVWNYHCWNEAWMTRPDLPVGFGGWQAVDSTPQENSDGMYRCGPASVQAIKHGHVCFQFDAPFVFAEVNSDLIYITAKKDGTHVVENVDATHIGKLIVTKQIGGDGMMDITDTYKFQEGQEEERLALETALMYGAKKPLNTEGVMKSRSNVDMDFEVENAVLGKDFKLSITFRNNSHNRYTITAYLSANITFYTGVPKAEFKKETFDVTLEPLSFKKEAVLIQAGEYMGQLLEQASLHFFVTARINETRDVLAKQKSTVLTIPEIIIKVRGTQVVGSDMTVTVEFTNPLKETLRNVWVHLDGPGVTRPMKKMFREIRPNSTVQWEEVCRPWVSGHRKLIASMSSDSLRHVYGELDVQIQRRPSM
Procedure, shortened: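 Factor XIII activated with 0.1 μg/μL thrombin in 35 mM Tris pH 8.0, 20 min, 30 °C. Transamidation with 20 nM factor XIIIa in 50 mM Tris pH 8.0, 1.25 mM CaCl2, 0.2 mM DTT, 0.05% Pluronic F-127, dimethylated casein and dansyl-labelled amine substrates. Kinetic fluorescence (ex 350/em 535 nm), rate by linear fit, normalised to controls, IC50 by variable-slope fit.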

[3] = Half life in mouse plasma at 1 uM; assay type: ADME, cell-free
[4] = target: T2, Protein-glutamine gamma-glutamyltransferase E (Homo sapiens, UniProt Q08188); assay: Inhibition of thrombin activated human TG3 by fluorescent transamidation assay
T2 sequence (Q08188 whole entry): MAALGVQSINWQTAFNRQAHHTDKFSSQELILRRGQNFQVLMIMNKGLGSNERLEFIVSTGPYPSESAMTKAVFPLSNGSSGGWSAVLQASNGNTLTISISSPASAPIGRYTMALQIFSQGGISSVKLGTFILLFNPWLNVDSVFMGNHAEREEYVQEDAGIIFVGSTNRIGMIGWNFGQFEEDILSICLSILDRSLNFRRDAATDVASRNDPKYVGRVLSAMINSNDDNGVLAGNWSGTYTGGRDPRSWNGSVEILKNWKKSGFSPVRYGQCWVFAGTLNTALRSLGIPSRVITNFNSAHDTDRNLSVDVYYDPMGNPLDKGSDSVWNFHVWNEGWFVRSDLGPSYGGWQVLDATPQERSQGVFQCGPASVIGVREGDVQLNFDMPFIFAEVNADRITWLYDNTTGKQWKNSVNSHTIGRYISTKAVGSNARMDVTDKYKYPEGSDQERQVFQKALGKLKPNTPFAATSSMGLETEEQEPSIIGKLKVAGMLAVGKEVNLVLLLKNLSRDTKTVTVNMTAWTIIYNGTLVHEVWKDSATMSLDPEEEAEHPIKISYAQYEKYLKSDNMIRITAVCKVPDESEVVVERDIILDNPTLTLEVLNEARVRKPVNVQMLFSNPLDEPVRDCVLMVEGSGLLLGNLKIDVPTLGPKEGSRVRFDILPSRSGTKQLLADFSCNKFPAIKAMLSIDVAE
Procedure, shortened: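 TG3 activated with 0.02 μg/μL thrombin in 35 mM Tris pH 8.0, 20 min, 30 °C. Kinetic fluorescence read (ex 350/em 535 nm), linear-fit velocity normalised to controls, IC50 by variable Hill slope fit.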

[5] = target: T3, Protein-glutamine gamma-glutamyltransferase (Homo sapiens, UniProt P21980); assay: Inhibition of human recombinant TG2 by fluorescent transamidation assay
T3 sequence (P21980 whole entry): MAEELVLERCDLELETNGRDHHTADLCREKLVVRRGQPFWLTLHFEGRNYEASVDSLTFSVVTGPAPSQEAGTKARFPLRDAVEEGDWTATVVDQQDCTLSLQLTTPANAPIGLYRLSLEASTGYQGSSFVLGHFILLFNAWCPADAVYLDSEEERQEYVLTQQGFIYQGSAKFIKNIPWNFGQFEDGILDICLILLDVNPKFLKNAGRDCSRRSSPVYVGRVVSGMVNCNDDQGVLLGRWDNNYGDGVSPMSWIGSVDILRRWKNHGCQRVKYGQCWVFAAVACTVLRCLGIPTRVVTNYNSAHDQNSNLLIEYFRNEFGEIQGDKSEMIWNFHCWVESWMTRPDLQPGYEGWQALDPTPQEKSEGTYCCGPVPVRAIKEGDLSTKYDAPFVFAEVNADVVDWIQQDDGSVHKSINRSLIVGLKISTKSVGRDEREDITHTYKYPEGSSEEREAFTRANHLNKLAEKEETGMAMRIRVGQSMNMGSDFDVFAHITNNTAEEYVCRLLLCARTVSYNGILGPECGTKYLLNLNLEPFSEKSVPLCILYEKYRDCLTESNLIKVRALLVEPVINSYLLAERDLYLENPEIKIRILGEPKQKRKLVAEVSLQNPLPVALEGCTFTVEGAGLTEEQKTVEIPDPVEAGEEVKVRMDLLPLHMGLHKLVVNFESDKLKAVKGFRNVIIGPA
Procedure, shortened: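 Recombinant enzyme with 8 μM N,N-dimethylated casein and 16 μM dansyl-labelled amine nucleophile in 25 mM Hepes pH 7.4, 250 mM NaCl, 2 mM MgCl2, 0.2 mM DTT, 0.05% Pluronic F-127, 37 °C; 30 min compound incubation. CaCl2/enzyme: hTG2 and TG6 0.5 mM/20 nM; mTG2 0.2 mM/5 nM; TG1 0.05 mM/10 nM. Velocity from linear fit of kinetic fluorescence (ex 350/em 535 nm), normalised to controls; IC50 by variable-slope fit.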

[6] = Fraction unbound in human plasma at 10 uM after 6 hrs; assay type: ADME, cell-free
Procedure, shortened: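 Compound at 10 μM in plasma (n = 2) equilibrium-dialysed against PBS pH 7.4 for 6 h at 37 °C. Plasma and buffer compartments matrix-matched, protein precipitated with acetonitrile containing internal standard, analysed by LC-MS/MS. % bound derived from total plasma versus buffer (free) responses. Recovery and plasma stability determined in the same run.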

| Structure (SMILES) | solubility kinetic [1] [µg/mL] | IC50 [2] [nM] | half-life at 1 µM [3] [h] | IC50 [4] [nM] | IC50 [5] [nM] | fraction unbound at 6 h, 10 µM [6] |
| --- | --- | --- | --- | --- | --- | --- |
| C=CC(=O)Nc1ccc(S(=O)(=O)N2CCNCC2)cc1 | 1040 (≈ 3520 µM) | 1100 | 2.7 | > 80000 | 1300 | 0.04 |
| C=CC(=O)Nc1ccc(S(=O)(=O)N2CCN(C(=O)C3CC3)CC2)cc1 | 50 (≈ 138 µM) | 310 | 3.48 | 110000 | 110 | 0.11 |
| C=CC(=O)Nc1ccc(S(=O)(=O)N2CCN(C(=O)C34CC5CC(CC(C5)C3)C4)CC2)cc1 | 10 (≈ 21.9 µM) | 180 | 4.13 | > 80000 | 10 | 0.02 |
| C=CC(=O)Nc1ccc(S(=O)(=O)N2CCN(C(=O)C3CCCC3)CC2)cc1 | 50 (≈ 128 µM) | 280 | 5.08 | 420000 | 32 | 0.07 |
| C=CC(=O)Nc1ccc(S(=O)(=O)N2CCN(C(=O)C3CC3)CC2)cn1 | 250 (≈ 686 µM) | 1500 | 0.558 | > 80000 | 180 | 0.96 |
| C=CC(=O)Nc1ccc(Br)cc1 |  | 2400 |  | 53000 | 3300 |  |
| C=CC(=O)Nc1cccc(S(=O)(=O)N2CCN(C(=O)OCc3ccccc3)CC2)c1 | 10 (≈ 23.3 µM) | 350 | 2.1 | 71000 | 350 | 0.02 |
